Active and inactive are the calls of the source. The rule behind the calls is not given here.
Tests used:
[1] = tested on: MCF7; assay: Cell cycle arrest in human MCF7 cells assessed as accumulation at G2/M phase at 4 uM after 24 hrs by propidium iodide staining-based flow cytometric analysis (reference value: 15%); format: functional
[2] = tested on: MCF7; assay: Cell cycle arrest in human MCF7 cells assessed as accumulation at S phase at 4 uM after 24 hrs by propidium iodide staining-based flow cytometric analysis (reference value: 5%); format: functional
[3] = tested on: MCF7; assay: Cell cycle arrest in human MCF7 cells assessed as accumulation at G1 phase at 4 uM after 24 hrs by propidium iodide staining-based flow cytometric analysis (reference value: 77%); format: functional
[4] = tested on: MCF7; assay: Cell cycle arrest in human MCF7 cells assessed as accumulation at G0 phase at 4 uM after 24 hrs by propidium iodide staining-based flow cytometric analysis (reference value: 3%); format: functional
[5] = tested on: MCF7; assay: Antiinvasive activity in human MCF7 cells assessed as downregulation of alphaVbeta3 integrin protein expression at 4 uM after 24 hrs by Western blot analysis; format: functional, cell-based
[6] = tested on: MCF7; assay: Disruption of mitochondrial membrane potential in human MCF7 cells at 4 uM after 24 hrs by JC-1 dye-based fluorescence assay; format: functional, cell-based
Method in brief: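 MCF-7 cells exposed 24 h at 4 µM, etoposide as reference, then stained with 2.5 µM JC-1 for 20 min at room temperature. Fluorescence imaging: red J-aggregates indicate intact potential, green monomers indicate loss, read as red-to-green shift.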

[7] = tested on: MCF7; assay: Induction of apoptosis in human MCF7 cells assessed as upregulation of cytochrome-c protein expression in cytosol at 4 uM after 24 hrs by Western blotting analysis; format: functional, cell-based
[8] = tested on: MCF7; assay: Induction of apoptosis in human MCF7 cells assessed as upregulation of caspase-9 protein expression at 4 uM after 24 hrs by Western blotting analysis; format: functional, cell-based
[9] = tested on: MCF7; assay: Antimitotic activity in human MCF7 cells assessed as upregulation of cyclin B1 protein expression at 4 uM after 24 hrs by Western blotting analysis; format: functional, cell-based
[10] = tested on: MCF7; assay: Antimitotic activity in human MCF7 cells assessed as downregulation of Cdk1 protein expression at 4 uM after 24 hrs by Western blotting analysis; format: functional, cell-based
[11] = tested on: MCF7; assay: Antimitotic activity in human MCF7 cells assessed as upregulation of p53 protein expression at 4 uM after 24 hrs by Western blotting analysis; format: functional, cell-based
[12] = tested on: MCF7; assay: Antiangiogenic activity in human MCF7 cells assessed as effect on AKT1 protein expression at 4 uM after 24 hrs by Western blotting analysis; format: functional, cell-based
[13] = tested on: MCF7; assay: Antiangiogenic activity in human MCF7 cells assessed as upregulation of STAT1 protein expression at 4 uM after 24 hrs by Western blotting analysis; format: functional, cell-based
[14] = tested on: MCF7; assay: Antiangiogenic activity in human MCF7 cells assessed as downregulation of AKT phosphorylation at Ser473 at 4 uM after 24 hrs by Western blotting analysis; format: functional, cell-based
[15] = tested on: MCF7; assay: Antiangiogenic activity in human MCF7 cells assessed as downregulation of phosphorylated ERK1/2 protein expression at 4 uM after 24 hrs by Western blotting analysis; format: functional, cell-based
[16] = tested on: MCF7; assay: Antiangiogenic activity in human MCF7 cells assessed as downregulation of STAT3 protein expression at 4 uM after 24 hrs by Western blotting analysis; format: functional, cell-based
[17] = tested on: MCF7; assay: Antiangiogenic activity in human MCF7 cells assessed as downregulation of ERK1/2 protein expression at 4 uM after 24 hrs by Western blotting analysis; format: functional, cell-based
[18] = tested on: MCF7; assay: Antiangiogenic activity in human MCF7 cells assessed as downregulation of VEGF-A protein expression at 4 uM after 24 hrs by Western blotting analysis; format: functional, cell-based
[19] = tested on: HUVEC; assay: Cytotoxicity against HUVEC assessed as cell viability at 1 uM after 6 hrs by MTT assay; format: cell-based; details: human
Method in brief: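 HUVEC at 10,000 cells/well exposed for 6 h across 0.5–32 µM; percent viability plotted, etoposide as standard. Triplicates, Student t-test.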

[20] = tested on: HUVEC; assay: Antiangiogenic activity in HUVEC assessed as inhibition of VEGF-A-induced tube formation at 1 uM after 6 hrs by inverted microscopic analysis; format: functional, cell-based; details: Homo sapiens
Method in brief: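 HUVEC (ECM medium, 5% FBS, 1% ECGS) seeded at 5×10^3 cells/well on EC matrix solidified at 37 °C, grown 12 h in endothelial growth media, then treated at 1 µM final for about 6 h. Tube formation examined by inverted microscopy. Etoposide as reference.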

[21] = tested on: MDA-MB-231; assay: Cytotoxicity against human MDA-MB-231 cells assessed as cell viability at 0.5 to 32 uM after 24 hrs by MTT assay; format: functional, cell-based
Method in brief: (§1)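 Cells seeded at 10,000/well, incubated overnight, then exposed 24 h to 0.5–32 µM, etoposide as standard. MTT added, 2 h at 37 °C; formazan solubilised in extraction buffer, OD read at 570 nm; percent viability determined. Triplicates, Student t-test.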

[22] = tested on: PANC-1; assay: Cytotoxicity against human PANC1 cells assessed as cell viability at 0.5 to 32 uM after 24 hrs by MTT assay; format: functional, cell-based; method in brief: as §1
[23] = tested on: MCF7; assay: Cytotoxicity against human MCF7 cells assessed as cell viability at 0.5 to 32 uM after 24 hrs by MTT assay; format: functional, cell-based; method in brief: as §1

In the case of COc1cc([C@@H]2c3cc4c(cc3[C@@H](NC(=O)CCCCOc3ccc5nc(C)n(-c6cc(OC)c(OC)c(OC)c6)c(=O)c5c3)[C@H]3COC(=O)[C@H]23)OCO4)cc(OC)c1OC, the Activity [1] is reported as 35%, the Activity [2] is reported as 5% and the Activity [3] is reported as 51%. For the same compound, the Activity [4] was 10%.

For COc1cc([C@@H]2c3cc4c(cc3[C@@H](NC(=O)CCCCCOc3ccc5nc(C)n(-c6ccc(Cl)c(Cl)c6)c(=O)c5c3)[C@H]3COC(=O)[C@H]23)OCO4)cc(OC)c1OC, the Activity [5] was “Active”, the Activity [6] was “Active” and the Activity [7] was “Active”. The Activity [8] was “Active”, the Activity [9] was “Active” and the Activity [10] was “Active”. The Activity [11] was “Active”, the Activity [12] was “inactive” and the Activity [13] was “Active”. For the same compound, the Activity [14] was “Active”, the Activity [15] was “Active” and the Activity [16] was “Active”. For the same compound, the Activity [17] was “Active”, the Activity [18] was “Active” and the Activity [19] was “Non-toxic”. The inhibition [20] was “Active”, the Activity [1] was 40% and the Activity [2] was 5%. The Activity [3] was 45%, the Activity [4] was 10% and the Activity [21] was “Active”. For the same compound, the Activity [22] was “Active” and the Activity [23] was “Active”.

Compound COc1cc([C@@H]2c3cc4c(cc3[C@@H](NC(=O)CCCCOc3ccc5nc(C)n(-c6ccc(Cl)c(Cl)c6)c(=O)c5c3)[C@H]3COC(=O)[C@H]23)OCO4)cc(OC)c1OC has an Activity [1] of 34%, an Activity [2] of 5% and an Activity [3] of 49%. For the same compound, the Activity [4] was 12%.

In the case of COc1cc([C@@H]2c3cc4c(cc3[C@@H](NC(=O)CCCCCOc3ccc5nc(C)n(-c6ccc(F)cc6)c(=O)c5c3)[C@H]3COC(=O)[C@H]23)OCO4)cc(OC)c1OC, the Activity [5] is reported as “Active”, the Activity [6] is reported as “Active” and the Activity [7] is reported as “Active”. The Activity [8] was “Active”, the Activity [9] was “Active” and the Activity [10] was “Active”. The Activity [11] was “Active”, the Activity [12] was “inactive” and the Activity [13] was “Active”. The Activity [14] was “Active”, the Activity [15] was “Active” and the Activity [16] was “Active”. The Activity [17] was “Active”, the Activity [18] was “Active” and the Activity [19] was “Non-toxic”. The inhibition [20] was “Active”, the Activity [1] was 45% and the Activity [2] was 4%. For the same compound, the Activity [3] was 37%, the Activity [4] was 14% and the Activity [21] was “Active”. For the same compound, the Activity [22] was “Active” and the Activity [23] was “Active”.

In the case of COc1cc(OC)cc(-n2c(C)nc3ccc(OCCCCC(=O)N[C@@H]4c5cc6c(cc5[C@@H](c5cc(OC)c(OC)c(OC)c5)[C@H]5C(=O)OC[C@@H]54)OCO6)cc3c2=O)c1, the Activity [1] is reported as 39%, the Activity [2] is reported as 6% and the Activity [3] is reported as 49%. For the same compound, the Activity [4] was 6%.

COc1cc([C@@H]2c3cc4c(cc3[C@@H](NC(=O)CCCCCOc3ccc5nc(C)n(-c6cc(OC)c(OC)c(OC)c6)c(=O)c5c3)[C@H]3COC(=O)[C@H]23)OCO4)cc(OC)c1OC showed an Activity [1] of 39%, an Activity [2] of 5% and an Activity [3] of 50%. The Activity [4] was 7%.

For COc1ccc(-n2c(C)nc3ccc(OCCCCCC(=O)N[C@@H]4c5cc6c(cc5[C@@H](c5cc(OC)c(OC)c(OC)c5)[C@H]5C(=O)OC[C@@H]54)OCO6)cc3c2=O)cc1, the Activity [5] was “Active”, the Activity [7] was “Active” and the Activity [8] was “Active”. The Activity [9] was “Active”, the Activity [10] was “Active” and the Activity [11] was “Active”. The Activity [12] was “inactive”, the Activity [13] was “Active” and the Activity [14] was “Active”. For the same compound, the Activity [15] was “Active”, the Activity [16] was “Active” and the Activity [17] was “Active”. The Activity [18] was “Active”, the Activity [19] was “Non-toxic” and the Activity [1] was 41%. The Activity [2] was 4%, the Activity [3] was 47% and the Activity [4] was 8%. The Activity [21] was “Active”, the Activity [22] was “Active” and the Activity [23] was “Active”.

Work on COc1cc(OC)cc(-n2c(C)nc3ccc(OCCCCCC(=O)N[C@@H]4c5cc6c(cc5[C@@H](c5cc(OC)c(OC)c(OC)c5)[C@H]5C(=O)OC[C@@H]54)OCO6)cc3c2=O)c1 yielded an Activity [1] of 37%, an Activity [2] of 5% and an Activity [3] of 49%. For the same compound, the Activity [4] was 9%.

In the case of COc1ccc(-n2c(C)nc3ccc(OCCCCC(=O)N[C@@H]4c5cc6c(cc5[C@@H](c5cc(OC)c(OC)c(OC)c5)[C@H]5C(=O)OC[C@@H]54)OCO6)cc3c2=O)cc1, the Activity [1] is reported as 39%, the Activity [2] is reported as 10% and the Activity [3] is reported as 44%. The Activity [4] was 7%.

For COc1cc([C@@H]2c3cc4c(cc3[C@@H](NC(=O)CCCCCOc3ccc5nc(C)n(-c6ccc([N+](=O)[O-])cc6)c(=O)c5c3)[C@H]3COC(=O)[C@H]23)OCO4)cc(OC)c1OC, the Activity [5] was “Active”, the Activity [7] was “Active” and the Activity [8] was “Active”. The Activity [9] was “Active”, the Activity [10] was “Active” and the Activity [11] was “Active”. The Activity [12] was “inactive”, the Activity [13] was “Active” and the Activity [14] was “Active”. The Activity [15] was “Active”, the Activity [16] was “Active” and the Activity [17] was “Active”. The Activity [18] was “Active”, the Activity [19] was “Non-toxic” and the Activity [1] was 41%. The Activity [2] was 5%, the Activity [3] was 49% and the Activity [4] was 5%. For the same compound, the Activity [21] was “Active”, the Activity [22] was “Active” and the Activity [23] was “Active”.

COc1cc([C@@H]2c3cc4c(cc3[C@@H](NC(=O)CCCCOc3ccc5nc(C)n(-c6ccc(F)cc6)c(=O)c5c3)[C@H]3COC(=O)[C@H]23)OCO4)cc(OC)c1OC showed an Activity [1] of 38%, an Activity [2] of 5% and an Activity [3] of 49%. For the same compound, the Activity [4] was 8%.

With COc1cc([C@@H]2c3cc4c(cc3[C@@H](O[C@@H]3O[C@@H]5CO[C@@H](C)O[C@H]5[C@H](O)[C@H]3O)[C@H]3COC(=O)[C@H]23)OCO4)cc(OC)c1O [ETOPOSIDE] the Activity [5] was “Active”, the Activity [6] was “Active” and the Activity [7] was “Active”. The Activity [8] was “Active”, the Activity [19] was “Non-toxic” and the Activity [1] was 67%. The Activity [2] was 6%, the Activity [3] was 18% and the Activity [4] was 9%.

COc1cc([C@@H]2c3cc4c(cc3[C@@H](NC(=O)CCCCOc3ccc5nc(C)n(-c6ccc([N+](=O)[O-])cc6)c(=O)c5c3)[C@H]3COC(=O)[C@H]23)OCO4)cc(OC)c1OC showed an Activity [1] of 40%, an Activity [2] of 5% and an Activity [3] of 51%. It also gave an Activity [4] of 5%.
